Assay results taken from ChEMBL document CHEMBL1154461, “6-Substituted 2-oxo-2H-1-benzopyran-3-carboxylic acid derivatives in a new approach of the treatment of cancer cell invasion and metastasis” (2008).

Legend:
[1] = tested on: HT-1080; experiment: Antiinvasive activity in human HT1080 cells assessed as number of cells migrated at 1 uM after 48 hrs by Boyden chamber invasion assay
[2] = tested on: HT-1080; experiment: Antiinvasive activity in human HT1080 cells assessed as number of cells migrated at 0.1 uM after 24 hrs by Boyden chamber invasion assay; format: functional; details: in the assay text read “after 48 hrs” for “after 24 hrs”
Method in brief: (§1)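 HT 1080 cells, harvested at 70–80% confluence, were seeded at 6×10⁴ cells per filter in serum-free DMEM with BSA. Transwell filters were coated with human placental type IV collagen. Chambers were incubated 48 h at 37 °C, with media renewed at 24 h. Lower-surface cells were fixed, Giemsa-stained and counted by light microscopy. Results are % of untreated control migration, mean ± s.d., n=3.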

[3] = tested on: HT-1080; experiment: Antiinvasive activity in human HT1080 cells assessed as number of cells migrated at 10 uM after 24 hrs by Boyden chamber invasion assay; format: functional; details: in the assay text read “after 48 hrs” for “after 24 hrs”
Method in brief: as §1

[4] = tested on: HT-1080; experiment: Antiinvasive activity in human HT1080 cells assessed as number of cells migrated at 0.1 uM after 48 hrs by Boyden chamber invasion assay
[5] = tested on: HT-1080; experiment: Antiinvasive activity in human HT1080 cells assessed as number of cells migrated at 10 uM after 48 hrs by Boyden chamber invasion assay

| Compound | Cells migrated [1] | Activity [2] | Activity [3] | Activity [4] | Activity [5] |
| --- | --- | --- | --- | --- | --- |
| CC(=O)NCc1ccc2oc(=O)c(C(=O)Oc3cccc(F)c3)cc2c1 | 65.58% |  |  |  |  |
| O=C1NC(=O)C(c2ccc(-c3ccccc3)cc2)(N2CCN(c3ccc([N+](=O)[O-])cc3)CC2)C(=O)N1 | 41.6% |  |  |  |  |
| Cl.NCc1ccc2oc(=O)c(C(=O)Oc3cccc(Br)c3)cc2c1 | 79.25% | 88.26% | 63.58% |  |  |
| CC(=O)OCc1ccc2oc(=O)c(C(=O)Sc3cccc(Br)c3)cc2c1 | 70.86% | 79.58% | 67.84% |  |  |
| Cl.NCc1ccc2oc(=O)c(C(=O)Oc3cccc(Cl)c3)cc2c1 | 86.56% |  |  |  |  |
| CC(C)(C)C(=O)OCc1ccc2oc(=O)c(C(=O)Oc3cccc(Br)c3)cc2c1 | 48.21% |  | 23.64% | 65.24% |  |
| CC(=O)OCc1ccc2oc(=O)c(C(=O)Nc3cccc(Cl)c3)cc2c1 | 66.85% | 79.55% | 42.75% |  |  |
| CCCCCC(=O)OCc1ccc2oc(=O)c(C(=O)Oc3cccc(Br)c3)cc2c1 | 59.32% | 94.25% | 33.94% |  |  |
| CC(=O)OCc1ccc2oc(=O)c(C(=O)N(C)c3cccc(Cl)c3)cc2c1 | 82.56% |  |  |  |  |
| CC(=O)NCc1ccc2oc(=O)c(C(=O)Oc3cccc(Cl)c3)cc2c1 | 36.58% |  |  |  |  |
| CC(=O)NCc1ccc2oc(=O)c(C(=O)Oc3cccc(I)c3)cc2c1 | 23.47% |  |  |  |  |
| CC(=O)OCc1ccc2oc(=O)c(C(=O)N(C)c3ccc(Cl)cc3)cc2c1 | 98.56% |  |  |  |  |
| CC(=O)OCc1ccc2oc(=O)c(C(=O)Sc3ccccc3)cc2c1 | 83.45% | 89.45% | 73.84% |  |  |
| CCC(=O)OCc1ccc2oc(=O)c(C(=O)Oc3cccc(Br)c3)cc2c1 | 40.23% | 84.36% | 21.32% |  |  |
| Cl.NCc1ccc2oc(=O)c(C(=O)Oc3cccc(I)c3)cc2c1 | 25.34% |  |  |  |  |
| CC(C)CC(C(=O)N(C)C(Cc1ccccc1)C(=O)O)C(CSc1ccccc1)C(=O)NO (configuration not stated) | 38.45% |  |  |  |  |
| CC(C)C(=O)OCc1ccc2oc(=O)c(C(=O)Oc3cccc(Br)c3)cc2c1 | 37.8% | 54.36% | 21.07% |  |  |
| CCCC(=O)OCc1ccc2oc(=O)c(C(=O)Oc3cccc(Br)c3)cc2c1 | 50.47% | 88.55% |  |  | 24.67% |

| Compound | Cells migrated [1] | Activity [2] | Activity [3] | Activity [4] | Activity [5] |
| --- | --- | --- | --- | --- | --- |
| O=C(Oc1cccc(I)c1)c1cc2cc([N+](=O)[O-])ccc2oc1=O | 63.58% |  |  |  |  |
| O=C(Oc1cccc(Cl)c1)c1cc2ccccc2oc1=O | 45.5% | 52.4% | 35.65% |  |  |
| O=C(Oc1cccc(F)c1)c1cc2cc([N+](=O)[O-])ccc2oc1=O | 53.56% |  |  |  |  |
| Cl.NCc1ccc2oc(=O)c(C(=O)Oc3ccccc3)cc2c1 | 85.53% |  |  |  |  |
| O=C(Oc1cccc(Br)c1)c1cc2cc([N+](=O)[O-])ccc2oc1=O | 35.22% |  |  |  |  |
| CC(=O)OCc1ccc2oc(=O)c(C(=O)Oc3cccc(Cl)c3)cc2c1 | 49.11% | 95.2% | 6.17% |  |  |
| CC(=O)OCc1ccc2oc(=O)c(C(=O)Oc3cccc(Br)c3)cc2c1 | 21.81% | 39.47% | 11.77% |  |  |
| O=C(Oc1ccccc1)c1cc2cc([N+](=O)[O-])ccc2oc1=O | 76.68% |  |  |  |  |
| CCCCC(=O)OCc1ccc2oc(=O)c(C(=O)Oc3cccc(Br)c3)cc2c1 | 63.25% | 92.36% | 32.26% |  |  |
| Cl.NCc1ccc2oc(=O)c(C(=O)Oc3cccc(F)c3)cc2c1 | 45.25% |  |  |  |  |
| CC(=O)OCc1ccc2oc(=O)c(C(=O)N(C)c3ccccc3Cl)cc2c1 | 62.78% |  |  |  |  |
| Cc1ccc2oc(=O)c(C(=O)Oc3cccc(Cl)c3)cc2c1 | 52.49% | 81.5% | 27.62% |  |  |
| CCCCCCC(=O)OCc1ccc2oc(=O)c(C(=O)Oc3cccc(Br)c3)cc2c1 | 55.56% | 89.36% | 35.96% |  |  |
| CC(=O)OCc1ccc2oc(=O)c(C(=O)Sc3cccc(Cl)c3)cc2c1 | 65.84% | 76.54% | 61.86% |  |  |
| CC(=O)NCc1ccc2oc(=O)c(C(=O)Oc3cccc(Br)c3)cc2c1 | 36.94% | 34.38% | 27.14% |  |  |
| O=C(Oc1cccc(Cl)c1)c1cc2cc(CCl)ccc2oc1=O | 79.76% | 98.35% | 67% |  |  |
| O=C(Oc1cccc(Cl)c1)c1cc2cc([N+](=O)[O-])ccc2oc1=O | 65.78% |  |  |  |  |
| CC(=O)NCc1ccc2oc(=O)c(C(=O)Oc3ccccc3)cc2c1 | 63.45% |  |  |  |  |
